Active and inactive are the calls of the source. The rule behind the calls is not given here.
What was measured:
Homo sapiens [1] = species: Homo sapiens; assay: Selectivity index, ratio of Ki for human 5-HT1E receptor to Ki for human 5-HT7 receptor
In short: (§1)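 Selectivity index taken as Ki at the other 5-HT receptor subtype divided by Ki at 5-HT7R, each from [3H]LSD membrane binding run by the NIMH PDSP. Ki values are means of at least three experiments in triplicate.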

[2] = target: T1, 5-hydroxytryptamine receptor 7 (Homo sapiens, UniProt P34969)
[3] = target: T1, 5-hydroxytryptamine receptor 7; remark: listed apart in the source
[4] = target: 5-hydroxytryptamine receptor 4 (Homo sapiens, UniProt Q13639); assay: Displacement of [3H]LSD from human 5-HT4 receptor expressed in HEK cell membranes after 1.5 hrs by microbeta scintillation counting method
In short: (§2)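 Radioligand binding performed by the NIMH Psychoactive Drug Screening Program. Crude membranes from cells expressing recombinant receptor, with [3H]LSD, in 50 mM Tris-HCl, 10 mM MgCl2, 1 mM EDTA, pH 7.4. Eleven test concentrations. Incubated 1.5 h at room temperature, protected from light. Filtered onto PEI-soaked GF/B filters, then scintillation counting. IC50 converted to Ki; at least three experiments in triplicate.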

[5] = target: 5-hydroxytryptamine receptor 2A (Homo sapiens, UniProt P28223); assay: Displacement of [3H]LSD from human 5-HT2A receptor expressed in HEK cell membranes after 1.5 hrs by microbeta scintillation counting method; in short: as §2
[6] = target: T1, 5-hydroxytryptamine receptor 7; assay: Inverse agonist activity at human 5-HT7 receptor expressed in HEK293 cells assessed as decrease in Gs protein-mediated cAMP accumulation by luminescence-based assay; type: functional, cell-based
In short: (§3)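 HEK293 cells transiently transfected by calcium phosphate with human 5-HT7R and GloSensor-22F cAMP biosensor. After 5-6 h recovery, loaded with GloSensor reagent in HBSS/20 mM HEPES, pH 7.4. Test compounds at 0.01 nM-100 μM final; antagonist mode uses 5-HT stimulation. Luminescence read. Data normalised to 5-HT or SB269970 (100%) and vehicle (0%). Three experiments, at least triplicate.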

[7] = target: T1, 5-hydroxytryptamine receptor 7; assay: Antagonist activity at human 5-HT7 receptor expressed in HEK293 cells assessed as inhibition of Gs protein-mediated cAMP accumulation by luminescence-based assay relative to SB269970; type: functional, cell-based; in short: as §3
Homo sapiens [8] = species: Homo sapiens; assay: Selectivity index, ratio of Ki for human 5-HT2B receptor to Ki for human 5-HT7 receptor; in short: as §1
Homo sapiens [9] = species: Homo sapiens; assay: Selectivity index, ratio of Ki for human 5-HT5A receptor to Ki for human 5-HT7 receptor; in short: as §1
CYP2C19 = CYP2C19 (Homo sapiens, UniProt P33261); assay: Inhibition of CYP2C19 in human liver microsomes assessed as remaining activity at 10 uM using S-mephenytoin as substrate preincubated for 5 mins followed by addition of NADPH generating system measured after 15 mins by LC-MS analysis; type: ADME; conditions: probe S-mephenytoin, read-out: Activity
In short: (§4)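 Human liver microsomes 0.25 mg/ml in 0.1 M phosphate, pH 7.4, with a probe cocktail: phenacetin 50 μM, diclofenac 10 μM, S-mephenytoin 100 μM, dextromethorphan 5 μM, midazolam 2.5 μM. Test compound at 10 μM versus 0 μM control. 5 min at 37 °C, then NADPH-generating system for 15 min. Acetonitrile quench; metabolites measured by LC/MS as % remaining activity.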

Mus musculus [10] = assay: Sleep promoting activity in C57B1/6J mouse assessed as increase in total non-rapid eye movement sleep time at 30 mg/kg, ip measured over 8 hrs by electroencephalogram method; type: functional
In short: (§5)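 Adult male C57Bl/6J mice, 10 weeks old, with parietal EEG screw electrodes implanted under ketamine. EEG and EMG recorded for 8 h from 9 AM, starting one day before dosing as baseline. On test day, 30 mg/kg i.p. at the start of the light phase, with EEG/EMG recorded for 8 h and scored in 2-h bins. n = 6-9 per group; mean ± SEM versus vehicle.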

[11] = Apparent volume of distribution at steady state in ICR mouse at 5 mg/kg, iv by LC-MS/MS analysis; type: ADME, organism-based; conditions: in vivo, read-out: Vdss
In short: (§6)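 Male ICR mice, 7~8 weeks, 30 ± 5 g; single dose 5 mg/kg IV (n = 5) or 50 mg/kg oral (n = 4). Plasma protein-precipitated with acetonitrile containing internal standard, then LC-MS/MS. Non-compartmental analysis; AUClast by trapezoidal rule. Mean ± SD.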

CYP1A2 = target: T2, CYP1A2 (Homo sapiens, UniProt P05177); assay: Inhibition of CYP1A2 in human liver microsomes assessed as remaining activity at 10 uM using phenacetin as substrate preincubated for 5 mins followed by addition of NADPH generating system measured after 15 mins by LC-MS analysis; type: ADME; conditions: probe phenacetin, read-out: Activity; in short: as §4
T2 sequence (P05177 whole entry): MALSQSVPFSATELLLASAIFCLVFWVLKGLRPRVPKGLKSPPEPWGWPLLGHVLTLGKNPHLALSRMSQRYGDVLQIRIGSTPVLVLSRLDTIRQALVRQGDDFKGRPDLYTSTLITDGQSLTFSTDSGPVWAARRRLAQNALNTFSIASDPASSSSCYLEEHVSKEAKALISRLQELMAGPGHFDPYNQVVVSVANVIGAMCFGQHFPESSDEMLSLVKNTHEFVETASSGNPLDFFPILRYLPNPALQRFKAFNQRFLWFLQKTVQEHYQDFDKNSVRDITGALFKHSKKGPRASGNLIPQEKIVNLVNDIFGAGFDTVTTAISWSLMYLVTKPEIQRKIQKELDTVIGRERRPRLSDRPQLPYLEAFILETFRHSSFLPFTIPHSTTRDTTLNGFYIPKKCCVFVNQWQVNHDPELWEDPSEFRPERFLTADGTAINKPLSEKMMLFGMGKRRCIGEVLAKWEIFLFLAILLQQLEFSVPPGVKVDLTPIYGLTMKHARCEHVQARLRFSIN

[12] = MRT in ICR mouse at 5 mg/kg, iv by LC-MS/MS analysis; type: ADME, organism-based; conditions: in vivo; in short: as §6
[13] = Terminal half-life in ICR mouse at 50 mg/kg, po by LC-MS/MS analysis; type: ADME, organism-based; conditions: in vivo, read-out: beta t1/2 (converted); in short: as §6
[14] = AUClast in ICR mouse at 5 mg/kg, iv by LC-MS/MS analysis; type: ADME, organism-based; set-up: dose 5 mg/kg, time 0 - last, route intravenous; conditions: in vivo; in short: as §6
Mus musculus [15] = assay: Sleep promoting activity in C57B1/6J mouse assessed as decrease in total rapid eye movement sleep time at 30 mg/kg, ip measured over 8 hrs by electroencephalogram method; type: functional; set-up: scale not given: the % may be the effect or the level left; in short: as §5
[16] = Clearance in ICR mouse at 5 mg/kg, iv by LC-MS/MS analysis; type: ADME, organism-based; conditions: in vivo; in short: as §6
Mus musculus [17] = assay: Toxicity in ICR mouse assessed as mortality at 50 mg/kg, po; type: organism-based; conditions: in vivo
In short: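 Observed in male ICR mice (7~8 weeks, 30 ± 5 g; n = 4) during a pharmacokinetic study after a single oral dose. Mice were held at 23 ± 3° and about 55% ± 10% humidity with standard feed and tap water. Blood was drawn via carotid artery from 0.25 to 8 h after dosing.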

Sequence of 5-hydroxytryptamine receptor 2A (P28223 whole entry): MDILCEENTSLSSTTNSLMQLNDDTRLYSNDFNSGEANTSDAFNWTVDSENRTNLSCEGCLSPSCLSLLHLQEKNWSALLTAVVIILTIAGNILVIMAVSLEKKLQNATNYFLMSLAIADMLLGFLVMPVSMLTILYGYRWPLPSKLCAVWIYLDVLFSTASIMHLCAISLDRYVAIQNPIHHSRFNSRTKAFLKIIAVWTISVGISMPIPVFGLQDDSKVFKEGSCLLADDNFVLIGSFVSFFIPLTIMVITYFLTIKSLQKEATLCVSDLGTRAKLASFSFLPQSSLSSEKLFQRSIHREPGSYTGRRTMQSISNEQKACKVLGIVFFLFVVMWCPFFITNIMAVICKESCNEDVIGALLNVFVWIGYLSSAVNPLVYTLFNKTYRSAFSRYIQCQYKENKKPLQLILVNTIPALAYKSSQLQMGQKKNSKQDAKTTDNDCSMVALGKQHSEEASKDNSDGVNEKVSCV
T1 sequence (P34969 whole entry): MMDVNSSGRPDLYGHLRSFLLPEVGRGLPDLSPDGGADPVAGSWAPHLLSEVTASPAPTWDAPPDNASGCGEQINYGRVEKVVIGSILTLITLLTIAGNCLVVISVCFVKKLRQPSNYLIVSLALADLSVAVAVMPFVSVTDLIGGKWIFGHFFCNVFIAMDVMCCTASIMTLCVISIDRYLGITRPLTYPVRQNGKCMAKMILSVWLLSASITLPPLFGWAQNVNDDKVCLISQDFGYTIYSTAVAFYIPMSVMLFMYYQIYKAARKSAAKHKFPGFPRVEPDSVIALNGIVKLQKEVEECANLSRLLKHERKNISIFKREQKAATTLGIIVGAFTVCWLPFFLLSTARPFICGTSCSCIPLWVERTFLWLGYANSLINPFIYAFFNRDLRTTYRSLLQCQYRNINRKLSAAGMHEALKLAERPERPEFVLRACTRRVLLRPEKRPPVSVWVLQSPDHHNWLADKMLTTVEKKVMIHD
Sequence of 5-hydroxytryptamine receptor 4 (Q13639 whole entry): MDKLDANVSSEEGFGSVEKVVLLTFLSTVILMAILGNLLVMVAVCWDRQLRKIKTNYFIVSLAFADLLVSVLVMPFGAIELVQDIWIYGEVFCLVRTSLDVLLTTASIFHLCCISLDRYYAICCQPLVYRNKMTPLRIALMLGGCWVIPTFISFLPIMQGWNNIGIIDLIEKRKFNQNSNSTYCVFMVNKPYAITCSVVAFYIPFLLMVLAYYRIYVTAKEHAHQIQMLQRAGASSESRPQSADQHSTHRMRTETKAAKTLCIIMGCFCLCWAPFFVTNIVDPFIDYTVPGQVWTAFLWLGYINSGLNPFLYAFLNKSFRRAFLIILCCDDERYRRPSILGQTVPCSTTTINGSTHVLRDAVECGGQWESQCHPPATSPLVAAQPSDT
Sequence of CYP2C19 (P33261 whole entry): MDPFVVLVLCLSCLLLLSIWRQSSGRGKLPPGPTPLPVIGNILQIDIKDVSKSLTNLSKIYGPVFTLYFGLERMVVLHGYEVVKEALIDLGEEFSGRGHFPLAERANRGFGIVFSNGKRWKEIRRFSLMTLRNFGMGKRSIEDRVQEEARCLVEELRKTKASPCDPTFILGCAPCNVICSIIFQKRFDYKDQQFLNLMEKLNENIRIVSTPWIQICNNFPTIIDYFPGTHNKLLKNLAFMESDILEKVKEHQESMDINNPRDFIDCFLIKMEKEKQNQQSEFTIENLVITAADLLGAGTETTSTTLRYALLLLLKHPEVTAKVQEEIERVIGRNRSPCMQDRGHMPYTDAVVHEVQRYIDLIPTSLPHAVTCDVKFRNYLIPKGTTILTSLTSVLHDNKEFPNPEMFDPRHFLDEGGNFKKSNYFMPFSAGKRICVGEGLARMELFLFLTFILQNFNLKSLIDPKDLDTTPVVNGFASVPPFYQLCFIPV

| Structure (SMILES) | Ratio Ki (Homo sapiens [1]) | EC50 [2] [µM] | IC50 [3] [µM] | Ki [4] [µM] | Ki [5] [µM] | Activity [6] | Imax [7] [%] | Ratio Ki (Homo sapiens [8]) | Ratio Ki (Homo sapiens [9]) | activity at 0.25 h, 10 µM (CYP2C19) [%] | Activity (Mus musculus [10]) [%] | Vd [11] [L/kg] | activity at 0.25 h, 10 µM (CYP1A2) [%] | MRT [12] [h] | half-life [13] [h] | AUC(0-t) [14] [ng·h/mL] | Activity (Mus musculus [15]) [%] | clearance [16] [mL/min/kg] | Activity (Mus musculus [17]) |
| --- | --- | --- | --- | --- | --- | --- | --- | --- | --- | --- | --- | --- | --- | --- | --- | --- | --- | --- | --- |
| Cc1ccc(-c2noc3c2CCNCC3)cc1 | 112 | 0.0408 | 0.844 | > 10 | 0.138 | Active | 95.8 | 9.4 | 70.9 | – | – | – | – | – | – | – | – | – | – |
| Fc1ccc(-c2n[nH]c3c2CCNCC3)cc1 | 7.6 | 0.188 | 6.98 | > 10 | 0.175 | Active | 98.4 | 0.9 | – | – | – | – | – | – | – | – | – | – | – |
| Clc1ccc(-c2n[nH]c3c2CCNCC3)cc1 | 45.5 | 0.162 | 7.79 | > 10 | 0.187 | Active | 94.8 | 3.3 | – | > 100 | 21.4 | 2.47 | 86 | 2.5 | 2.77 | 4900 | 36.7 | 16 | Non-Toxic |

— ChEMBL document CHEMBL4196105, “Discovery of β-Arrestin Biased Ligands of 5-HT7R” (J Med Chem, 2018)
